Reference: ChEMBL document CHEMBL1139209, “Cytotoxic constituents of the stems of Cinnamomum subavenium” (2007)

Key:
Type in all cases: functional, Homo sapiens
SW480 [1] = experiment: Cell cycle arrest in SW480 cells by accumulation at S phase at 100 uM after 24 hrs by propidium iodide staining
Outline: (§1)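 SW480 human colorectal cancer cells (ATCC) grown in DMEM with 10% FBS, penicillin/streptomycin in 60 mm dishes; medium replenished at 80% confluence. Monolayers exposed 24 h to 0, 25, 50, 75 or 100 µM (DMSO stock, 0.1% DMSO final). Adherent plus floating cells fixed in PBS-methanol (1:2) ≥18 h at 4 °C, stained 30 min with 50 µg/mL PI plus RNase A.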

SW480 [2] = experiment: Cell cycle arrest in SW480 cells by accumulation at G1 phase at 25 uM after 24 hrs by propidium iodide staining; outline: as §1
SW480 [3] = experiment: DNA damage assessed as accumulation in subG1 level of cell cycle arrest in SW480 cells at 100 uM after 24 hrs by propidium iodide staining; outline: as §1
SW480 [4] = experiment: Cell cycle arrest in SW480 cells by accumulation at G1 phase at 50 uM after 24 hrs by propidium iodide staining; outline: as §1
SW480 [5] = experiment: Cell cycle arrest in SW480 cells by accumulation at G1 phase at 100 uM after 24 hrs by propidium iodide staining; outline: as §1
SW480 [6] = experiment: Cell cycle arrest in SW480 cells by accumulation at G2/M phase at 100 uM after 24 hrs by propidium iodide staining; outline: as §1
SW480 [7] = experiment: Cell cycle arrest in SW480 cells by accumulation at G2/M phase at 50 uM after 24 hrs by propidium iodide staining; outline: as §1
SW480 [8] = experiment: Cell cycle arrest in SW480 cells by accumulation at G2/M phase at 25 uM after 24 hrs by propidium iodide staining; outline: as §1
SW480 [9] = experiment: Cell cycle arrest in SW480 cells by accumulation at G2/M phase at 75 uM after 24 hrs by propidium iodide staining; outline: as §1
SW480 [10] = experiment: Cell cycle arrest in SW480 cells by accumulation at S phase at 75 uM after 24 hrs by propidium iodide staining; outline: as §1
SW480 [11] = experiment: Cell cycle arrest in SW480 cells by accumulation at G1 phase at 75 uM after 24 hrs by propidium iodide staining; outline: as §1
SW480 [12] = experiment: Cell cycle arrest in SW480 cells by accumulation at S phase at 25 uM after 24 hrs by propidium iodide staining; outline: as §1
SW480 [13] = experiment: DNA damage assessed as accumulation in subG1 level of cell cycle arrest in SW480 cells at 50 uM after 24 hrs by propidium iodide staining; outline: as §1
SW480 [14] = experiment: Cell cycle arrest in SW480 cells by accumulation at S phase at 50 uM after 24 hrs by propidium iodide staining; outline: as §1
SW480 [15] = experiment: DNA damage assessed as accumulation in subG1 level of cell cycle arrest in SW480 cells at 75 uM after 24 hrs by propidium iodide staining; outline: as §1
SW480 [16] = experiment: DNA damage assessed as accumulation in subG1 level of cell cycle arrest in SW480 cells at 25 uM after 24 hrs by propidium iodide staining; outline: as §1

For `CCCCCCCCCCCCC/C=C(/C(=O)OC)[C@H](O)C(C)=O` [SECOSUBAMOLIDE], the Activity (SW480 [1]) was 34.5%, the Activity (SW480 [2]) was 47.1% and the Activity (SW480 [3]) was 51.8%. The Activity (SW480 [4]) was 47.9%, the Activity (SW480 [5]) was 47.9% and the Activity (SW480 [6]) was 17.6%. The Activity (SW480 [7]) was 11.4%, the Activity (SW480 [8]) was 13.4% and the Activity (SW480 [9]) was 12.8%. It also gave an Activity (SW480 [10]) of 38.3%, an Activity (SW480 [11]) of 49% and an Activity (SW480 [12]) of 39.5%. The Activity (SW480 [13]) was 9.1%, the Activity (SW480 [14]) was 40.6% and the Activity (SW480 [15]) was 23.4%.

With `CCCCCCCCCCCCC/C=C1/C(=O)O[C@@](C)(OC)[C@@H]1O` [SUBAMOLIDE B] the Activity (SW480 [1]) was 37.4%, the Activity (SW480 [2]) was 47.7% and the Activity (SW480 [3]) was 71%. It also gave an Activity (SW480 [4]) of 44.2%, an Activity (SW480 [16]) of 6.6% and an Activity (SW480 [5]) of 46%. It also gave an Activity (SW480 [6]) of 16.6%, an Activity (SW480 [7]) of 16.9% and an Activity (SW480 [8]) of 6.4%. It also gave an Activity (SW480 [9]) of 20.8%, an Activity (SW480 [10]) of 33.4% and an Activity (SW480 [11]) of 45.8%. The Activity (SW480 [12]) was 46%, the Activity (SW480 [13]) was 23.7% and the Activity (SW480 [14]) was 38.8%. The Activity (SW480 [15]) was 47.2%.

`C=C1C=C(C(CCCCCCCCCCCCCC)OC)C(=O)O1` (stereo not drawn) [SUBAMOLIDE C] gave an Activity (SW480 [1]) of 33%, an Activity (SW480 [2]) of 44.4% and an Activity (SW480 [3]) of 38.8%. It also gave an Activity (SW480 [4]) of 47.6%, an Activity (SW480 [16]) of 6.1% and an Activity (SW480 [5]) of 47.8%. For the same compound, the Activity (SW480 [6]) was 19.3%, the Activity (SW480 [7]) was 11.3% and the Activity (SW480 [8]) was 9.8%. The Activity (SW480 [9]) was 12.4%, the Activity (SW480 [10]) was 43.1% and the Activity (SW480 [11]) was 44.5%. The Activity (SW480 [12]) was 45.8%, the Activity (SW480 [13]) was 11% and the Activity (SW480 [14]) was 41.2%. The Activity (SW480 [15]) was 34.6%.

`CCCCCCCCCCCCC/C=C1\C(=O)O[C@@](C)(OC)[C@@H]1O` [SUBAMOLIDE A] was tested, and the Activity (SW480 [1]) was 29.8%, the Activity (SW480 [2]) was 48.2% and the Activity (SW480 [3]) was 64.4%. For the same compound, the Activity (SW480 [4]) was 46.3%, the Activity (SW480 [16]) was 8.5% and the Activity (SW480 [5]) was 52.6%. For the same compound, the Activity (SW480 [6]) was 17.7%, the Activity (SW480 [7]) was 12.8% and the Activity (SW480 [8]) was 12.2%. For the same compound, the Activity (SW480 [9]) was 13%, the Activity (SW480 [10]) was 42% and the Activity (SW480 [11]) was 45%. It also gave an Activity (SW480 [12]) of 39.6%, an Activity (SW480 [13]) of 25.4% and an Activity (SW480 [14]) of 41%. The Activity (SW480 [15]) was 27.3%.
